Assay results published in ChEMBL document CHEMBL4414673, “The DESIGNER Approach Helps Decipher the Hypoglycemic Bioactive Principles of Artemisia dracunculus (Russian Tarragon)” (J Nat Prod, 2019).
Calls of active or inactive are those of the source. The rule behind the calls is not given here.

Key:
[1] = Toxicity in high fat diet-induced C57BL/6J mouse assessed as upregulation of total AKT expression in adipose tissue at 300 mg/kg administered via gavage for 2 weeks and measured after 6 hrs post dose by Western blot analysis; assay type: organism-based; details: in vivo, po
Summary of the method: (§1)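 Male C57BL/6J mice, singly housed, were fed a 60% kcal fat diet from 4 weeks of age for 16 weeks and acclimated to gavage for 2 weeks. They got one gavage dose of 100 or 300 mg/kg in Labrasol vehicle and were euthanized at 6 h. Muscle, liver or gonadal fat was lysed in HEPES/Igepal buffer, and 50 μg protein was immunoblotted with chemiluminescent detection.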

[2] = system: Mus musculus; experiment: Hypoglycemic activity in high fat diet-induced obese C57BL/6J mouse assessed as increase in C-peptide level at 100 to 300 mg/kg […] and measured after 6 hrs post dose; assay type: functional, organism-based
Summary of the method: (§2)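 Diet-induced obese male C57BL/6J mice were given one gavage dose (100 or 300 mg/kg, Labrasol vehicle). Fasting plasma insulin and C-peptide (ng/mL) were measured by ELISA 6 h after dosing, as mean ± SD versus vehicle.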

[3] = system: Mus musculus; experiment: Effect on insulin signalling in high fat diet-induced obese C57BL/6J mouse assessed as increase in IR-beta phosphorylation at tyrosine 1150 residue at 100 to 300 mg/kg administered via gavage for 2 weeks and measured after 6 hrs post dose by Western blot analysis; assay type: functional, organism-based; summary of the method: as §1
[4] = molecular target: RAC-alpha serine/threonine-protein kinase (Mus musculus) (UniProt P31750); experiment: Activation of insulin signalling in palmitate-induced insulin resistant mouse C2C12 cells assessed as upregulation of AKT phosphorylation at threonine 308 and Ser273 residue at 10 ug/ml by Western blot analysis; assay type: cell-based
Summary of the method: (§3)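 C2C12 myoblasts were grown in high-glucose (25 mM) DMEM with 10% FBS and differentiated with 2% horse serum, then switched to low-glucose (5 mM) medium. Insulin resistance was induced with palmitate. Myotubes were treated at 10 μg/mL, exposed to insulin for 10 min and harvested. Total and phosphorylated signaling proteins were analysed by Western blot.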

[5] = system: Mus musculus; experiment: Effect on insulin signalling in high fat diet-induced C57BL/6J mouse assessed as AKT phosphorylation at Ser […] residue in liver at 100 to 300 mg/kg administered via gavage for 2 weeks and measured after 6 hrs post dose by Western blot analysis; assay type: functional, organism-based; summary of the method: as §1
[6] = system: Mus musculus; experiment: Effect on insulin signalling in high fat diet-induced C57BL/6J mouse assessed as AKT phosphorylation at Ser […] residue in adipose tissue at 100 to 300 mg/kg administered via gavage for 2 weeks and measured after 6 hrs post dose by Western blot analysis; assay type: functional, organism-based; summary of the method: as §1
[7] = system: Mus musculus; experiment: Effect on insulin signalling in high fat diet-induced obese C57BL/6J mouse assessed as increase in PI3K-P85 expression in skeletal muscle at 100 mg/kg administered via gavage for 2 weeks and measured after 6 hrs post dose by Western blot analysis; assay type: functional, organism-based; summary of the method: as §1
[8] = system: Mus musculus; experiment: Effect on insulin signalling in high fat diet-induced obese C57BL/6J mouse assessed as effect on AKT phosphorylation at threonine 308 residue expression in adipose tissue at 100 to 300 mg/kg administered via gavage for 2 weeks and measured after 6 hrs post dose by Western blot analysis; assay type: functional, organism-based; summary of the method: as §1
[9] = system: Mus musculus; experiment: Effect on insulin signalling in high fat diet-induced obese C57BL/6J mouse assessed as effect on AKT phosphorylation at threonine 308 residue expression in liver at 100 to 300 mg/kg administered via gavage for 2 weeks and measured after 6 hrs post dose by Western blot analysis; assay type: functional, organism-based; summary of the method: as §1
[10] = molecular target: Glycogen synthase kinase-3 alpha/beta (Mus musculus) (UniProt Q9WV60+Q2NL51); experiment: Activation of insulin signalling in palmitate-induced insulin resistant mouse C2C12 cells assessed as increase GSK-3 alpha/beta phosphorylation at 10 ug/ml by Western blot analysis; assay type: cell-based; summary of the method: as §3
[11] = system: Mus musculus; experiment: Hypoglycemic activity in high fat diet-induced obese C57BL/6J mouse assessed as increase in insulin level at 300 mg/kg administered via gavage […] and measured after 6 hrs post dose; assay type: functional, organism-based; summary of the method: as §2
[12] = system: Mus musculus; experiment: Effect on total IRbeta expression in high fat diet-induced obese C57BL/6J mouse skeletal muscle at 100 to 300 mg/kg administered via gavage for 2 weeks and measured after 6 hrs post dose by Western blot analysis; assay type: organism-based; details: in vivo, po; summary of the method: as §1
[13] = system: Mus musculus; experiment: Hypoglycemic activity in high fat diet-induced obese C57BL/6J mouse assessed as reduction in blood glucose level at 100 to 300 mg/kg […] and measured after 6 hrs post dose; assay type: functional, organism-based
Summary of the method: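 Obese male C57BL/6J mice (60% kcal fat diet for 16 weeks, gavage-acclimated for 2 weeks) received one oral gavage dose of 100 or 300 mg/kg in Labrasol. Fasting whole-blood glucose was read by glucometer at baseline and hourly. Results are given as mg/dL and % change from baseline at 6 h, mean ± SD versus vehicle.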

[14] = Toxicity in high fat diet-induced obese C57BL/6J mouse assessed as effect on body weight at 100 to 300 mg/kg administered via gavage for 2 weeks and measured after 6 hrs post dose; assay type: organism-based; details: in vivo, po
Summary of the method: (§4)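 Male C57BL/6J mice on a 60% kcal fat diet from 4 weeks of age were weighed weekly. Body weights at 20 weeks of age are reported for mice randomized to the gavage treatment groups, as mean ± SD versus vehicle.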

[15] = system: C2C12; experiment: Activation of insulin signalling in palmitate-induced insulin resistant mouse C2C12 cells assessed as increase in glycogen level at 10 ug/ml; assay type: functional, cell-based
Summary of the method: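 Palmitate-treated, insulin-resistant C2C12 myotubes (differentiated in 2% horse serum, low-glucose DMEM) were treated at 10 μg/mL and exposed to insulin for 10 min before harvest. Glycogen was measured with a kit assay and expressed as ng released glucose/μg protein.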

[16] = system: Mus musculus; experiment: Effect on insulin signalling in high fat diet-induced obese C57BL/6J mouse assessed as increase in AKT phosphorylation at serine […] residue in skeletal muscle at 100 to 300 mg/kg administered via gavage for 2 weeks and measured after 6 hrs post dose by Western blot analysis; assay type: functional, organism-based; summary of the method: as §1
[17] = Toxicity in high fat diet-induced obese C57BL/6J mouse assessed as effect on body weight at 300 mg/kg administered via gavage for 2 weeks and measured after 6 hrs post does; assay type: organism-based; details: in vivo, po; summary of the method: as §4

Sequence of RAC-alpha serine/threonine-protein kinase (Mus musculus) (P31750 whole entry): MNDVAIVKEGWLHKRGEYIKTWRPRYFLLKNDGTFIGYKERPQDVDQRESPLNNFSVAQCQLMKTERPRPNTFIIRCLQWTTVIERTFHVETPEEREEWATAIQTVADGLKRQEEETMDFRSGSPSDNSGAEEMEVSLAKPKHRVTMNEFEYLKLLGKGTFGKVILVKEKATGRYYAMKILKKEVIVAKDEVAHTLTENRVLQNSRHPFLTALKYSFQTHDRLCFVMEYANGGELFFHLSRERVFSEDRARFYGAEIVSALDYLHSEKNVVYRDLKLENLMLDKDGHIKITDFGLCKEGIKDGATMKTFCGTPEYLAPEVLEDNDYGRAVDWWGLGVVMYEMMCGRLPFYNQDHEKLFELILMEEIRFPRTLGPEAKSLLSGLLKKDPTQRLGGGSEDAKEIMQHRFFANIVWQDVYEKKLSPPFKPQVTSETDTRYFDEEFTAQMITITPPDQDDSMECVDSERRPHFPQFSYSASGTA
Sequence of Glycogen synthase kinase-3 alpha/beta (Mus musculus) (Q2NL51 whole entry, looked up): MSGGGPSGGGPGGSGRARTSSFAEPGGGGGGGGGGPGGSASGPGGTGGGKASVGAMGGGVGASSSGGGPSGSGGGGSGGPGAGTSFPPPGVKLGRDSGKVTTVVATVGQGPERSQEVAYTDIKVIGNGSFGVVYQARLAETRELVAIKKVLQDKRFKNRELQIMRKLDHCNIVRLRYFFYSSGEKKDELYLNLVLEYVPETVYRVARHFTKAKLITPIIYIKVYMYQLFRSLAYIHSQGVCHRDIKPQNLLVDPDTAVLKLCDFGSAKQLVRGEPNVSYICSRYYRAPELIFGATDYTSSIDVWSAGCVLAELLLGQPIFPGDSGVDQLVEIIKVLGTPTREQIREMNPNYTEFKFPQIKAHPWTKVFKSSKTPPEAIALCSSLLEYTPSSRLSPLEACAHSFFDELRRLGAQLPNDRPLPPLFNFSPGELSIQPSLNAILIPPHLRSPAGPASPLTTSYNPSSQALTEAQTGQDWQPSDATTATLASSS
Sequence of Glycogen synthase kinase-3 alpha/beta (Mus musculus) (Q9WV60 whole entry, looked up): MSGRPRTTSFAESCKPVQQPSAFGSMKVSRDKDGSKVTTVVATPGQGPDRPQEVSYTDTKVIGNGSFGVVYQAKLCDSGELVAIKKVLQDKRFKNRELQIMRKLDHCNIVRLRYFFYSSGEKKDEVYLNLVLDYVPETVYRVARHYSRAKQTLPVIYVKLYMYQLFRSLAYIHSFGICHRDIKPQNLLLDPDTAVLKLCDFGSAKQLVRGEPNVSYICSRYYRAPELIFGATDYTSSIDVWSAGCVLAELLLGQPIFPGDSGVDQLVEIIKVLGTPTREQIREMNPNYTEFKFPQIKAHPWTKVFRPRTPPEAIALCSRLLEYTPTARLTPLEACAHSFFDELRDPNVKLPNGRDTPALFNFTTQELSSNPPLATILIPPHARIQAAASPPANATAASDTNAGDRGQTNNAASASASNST

## COc1ccc(CCC(=O)c2ccc(O)cc2O)cc1
[1]
  Activity: Toxic
[2]
  Activity: Active
[3]
  Activity: inactive
[4]
  Activity: Active
[5]
  Activity: Active
[6]
  Activity: inactive
[7]
  Activity: Active
[8]
  Activity: inactive
[9]
  Activity: inactive
[10]
  Activity: Active
[11]
  Activity: Active
[12]
  Activity: Non-Toxic
[13]
  Activity: Active
[14]
  Activity: Non-Toxic
[15]
  Activity: Active
[16]
  Activity: Active

## CN(C)C(=N)N=C(N)N [METFORMIN]
[17]
  Activity: Non-Toxic
